Screening results: PubChem BioAssay, several laboratories
The list is not random: actives were taken first. Their share in the collection is about 2.4%.
DAGLB inh – blocks human DAGLB lipase activity; Q8NCG7; HEK293T DAGLB membrane lysate, EnzChek fluorogenic substrate; inhibition, % at 5.17 µM; hit rate 0.059% among 340,000; AID 504411; in the data active = inhibition above about 34%
MIN6 prolif-1 – inducers of beta-cell replication in MIN6 cells; AID 2380; proliferation, % at 10 µM; MIN6 cells proliferation, ATPlite luminescence, 48 h; cells starved in 0.2% serum; 100% = growth in 10% serum; hit rate 0.29% among 330,000;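 active = compounds whose signal lies at least 3.5 SD above the mean of all wells on their plate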
SENP1 FRET inh – inhibitors of human SENP1 SUMO protease catalytic domain; recombinant SENP1 catalytic domain, CyPet-SUMO1-YPet FRET cleavage; inhibition, % at 10 µM; hit rate 0.21% among 360,000;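 active = inhibition at least 30% at 10 µM, raw YFP signal under a set limit, fluorescence ratio 0.5 to 1.5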
Target sequence (Q9P0U3 419-644 limits assumed): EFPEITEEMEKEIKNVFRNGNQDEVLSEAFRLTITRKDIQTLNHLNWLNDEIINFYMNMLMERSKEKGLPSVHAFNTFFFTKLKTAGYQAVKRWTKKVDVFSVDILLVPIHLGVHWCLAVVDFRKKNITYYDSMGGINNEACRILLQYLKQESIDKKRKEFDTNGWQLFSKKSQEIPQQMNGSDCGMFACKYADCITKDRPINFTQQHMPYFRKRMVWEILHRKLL
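Material: hSENP1 catalytic domain, recombinant; medium: Tris pH 8 with BME, BSA, NP40 and catalase; compound: single concentration of 10 µM compound, 0.5% DMSO final; technique: FRET read of cyan and yellow fluorescence; timing: 50 min enzyme reaction, room temperature, light-protected; reagent: SFCypet-SUMO1-SFYpet substrate at 25 nM; control set: no-enzyme low, enzyme-DMSO high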
MT1-MMP act inh – blocks activation of human MT1-MMP; hit rate 0.061% among 360,000; GFP/RFP ratio change, % at 20 µM; HT1080 RFP-PRO-GFP cells, GFP/RFP ratio fluorescence, overnight; percent of plate control window, DMSO zero; P50281;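 active = GFP/RFP ratio change of at least 30% with cell ATP level not reduced by more than half and red fluorescence within 50% of control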
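Assay system: HT1080 cells carrying an RFP-PRO-GFP reporter | Dosing: Single dose of 20 µM compound, 1% DMSO final | Incubation: Cells overnight before dosing, compound overnight, 37 °C, 5% CO2 | Evaluation: GFP/RFP fluorescence ratio | Control set: DMSO and RFP-L50D-GFP cell wells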
Myeloid diff 2 – promotes myeloid progenitor differentiation | calls only at 10 µM | AID 624256 | hit rate 1% among 360,000 | ER-HoxA9 myeloid progenitors, lysozyme-GFP differentiation, flow cytometry;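 active = normalized GFP-positive differentiation at or above the plate's own cutoff, the solvent-only control mean plus 3 SD; inconclusive = no clear call, values can overlap the other calls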;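 note: cells exposed to compound for four days before flow analysis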
NRP1-CendR mod – NRP-1/CendR interaction modulation; FAM-RPARPAR peptide binding to NRP-1, fluorescence polarization; inhibition, % at 25 µM; hit rate 0.85% among 360,000; AID 602438;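 active = inhibition or corrected inhibition above about 18%, plus a signal ratio from 0.5 to 1.5, limit read from the data, passing the limit was not always enough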
MIN6 prolif-2 – confirmation of inducers of beta-cell replication in MIN6 cells; shares compounds with MIN6 prolif-1; MIN6 beta-cell proliferation, ATPlite luminescence, 48 h; cells kept in 0.2% serum; scaled between 0.2% and 10% serum; proliferation increase, % at 50 µM; 920 tested, under 10 active;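 active = proliferation increase above 40% at any of the four tested concentrations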
DAGLB confirm – DAGLB (human) inhibition, confirmation screen. shares compounds with DAGLB inh. HEK293T DAGLB membrane lysate, EnzChek fluorogenic substrate. inhibition, % at 5.17 µM. hit rate 73% among 190. AID 504445;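 active = mean inhibition over triplicate wells above a set limit taken from the primary lipase screen, cut at about 34% in these data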
Myeloid diff – promotes myeloid progenitor differentiation; shares compounds with Myeloid diff 2; ER-HoxA9 myeloid progenitors, GFP/Mac1 double-positive flow; calls only; hit rate 2% among 2,300; AID 651706;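 active = share of green or green-and-red cells above 9 and 9% in run 1 or 4 and 3% in run 2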
GFP autofluor – counter-screen for myeloid differentiation promoters: compound fluorescence; shares compounds with Myeloid diff 2; hit rate 7.4% among 2,300; fluorescence response, % (test concentration not listed); ER-HoxA9 myeloid progenitors, no estrogen, GFP autofluorescence flow cytometry; vehicle wells 0%, positive control 100%;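 active = over 5% cells positive for green fluorescent reporter, or over 2% positive for both it and APC stain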
A number is an active result.

`O=[N+]([O-])c1ccc(/C=N/Nc2nc(N3CCCC3)nc(N3CCCC3)n2)o1` gave DAGLB inh inactive, MIN6 prolif-1 inactive, SENP1 FRET inh inactive, MT1-MMP act inh inactive, Myeloid diff 2 inactive and NRP1-CendR mod inactive.
O=C1C(Nc2ccc(O)cc2)=C/C(=N/S(=O)(=O)c2cccs2)c2ccccc21 was read as DAGLB inh 37.3, SENP1 FRET inh inactive, MT1-MMP act inh inactive, Myeloid diff 2 inconclusive, NRP1-CendR mod inactive and DAGLB confirm 43.7.
For CCCCCCCCC1=NCCc2c1[nH]c1ccccc21 the results were DAGLB inh inactive, MIN6 prolif-1 inactive, SENP1 FRET inh inactive, MT1-MMP act inh inactive, Myeloid diff 2 inactive, NRP1-CendR mod inactive, Myeloid diff inactive and GFP autofluor inactive.
`O=C(CSc1ccccc1F)NNC(=O)c1cncc(Br)c1` gave DAGLB inh inactive, MIN6 prolif-1 inactive, SENP1 FRET inh inactive, MT1-MMP act inh inactive, Myeloid diff 2 inactive and NRP1-CendR mod inactive.
For CCc1cc(CNC(=O)c2ccc(OC3CCN(CCc4ccccc4)CC3)cc2)on1 the results were DAGLB inh inactive, MIN6 prolif-1 inactive, SENP1 FRET inh inactive, MT1-MMP act inh inactive, Myeloid diff 2 inactive and NRP1-CendR mod inactive.
For Cc1ccc(Nc2nnc(SCc3nc4ccccc4c(=O)[nH]3)s2)cc1 the results were DAGLB inh 59.7, MIN6 prolif-1 inactive, SENP1 FRET inh inactive, MT1-MMP act inh inactive, Myeloid diff 2 inactive, NRP1-CendR mod inactive and DAGLB confirm 50.4.
For CC1CC(C)(C)NC(=S)N1CCCC(=O)NCc1ccccc1 (stereo unspecified) the results were DAGLB inh inactive, MIN6 prolif-1 inactive, SENP1 FRET inh inactive, MT1-MMP act inh inactive, Myeloid diff 2 inactive, NRP1-CendR mod inactive, Myeloid diff inactive and GFP autofluor inactive.
Screening COc1ccc(Cl)cc1S(=O)(=O)N1CCCC(C(=O)NCc2ccccc2)C1 (stereo unspecified) returned DAGLB inh inactive, MIN6 prolif-1 inactive, SENP1 FRET inh inactive, MT1-MMP act inh inactive, Myeloid diff 2 inactive and NRP1-CendR mod inactive.
For Cc1ccc(Cl)cc1NC1=C/C(=N\S(=O)(=O)c2cccs2)c2ccccc2C1=O the results were DAGLB inh 42.6, MIN6 prolif-1 inactive, SENP1 FRET inh inactive, MT1-MMP act inh inactive, Myeloid diff 2 inconclusive, NRP1-CendR mod inactive and DAGLB confirm 46.1.
Screening O=C(NCCCN1CCOCC1)c1ccc2c(=O)n(Cc3ccc(Cl)cc3)c(=S)[nH]c2c1 returned DAGLB inh inactive, MIN6 prolif-1 inactive, SENP1 FRET inh inactive, MT1-MMP act inh inactive, Myeloid diff 2 inactive and NRP1-CendR mod inactive.
CC1Cc2ccccc2N1C(=O)Cn1nnc(-c2ccccc2NC(=O)C2CCC2)n1 (stereo unspecified) was read as DAGLB inh inactive, MIN6 prolif-1 inactive, SENP1 FRET inh inactive, MT1-MMP act inh inactive, Myeloid diff 2 inactive, NRP1-CendR mod inactive, Myeloid diff inactive and GFP autofluor inactive.
For Cc1ccc(NC2=C/C(=N\S(=O)(=O)c3cccs3)c3ccccc3C2=O)c(C)c1 the results were DAGLB inh 50.5, MIN6 prolif-1 inactive, SENP1 FRET inh inactive, MT1-MMP act inh inactive, Myeloid diff 2 inconclusive, NRP1-CendR mod inactive and DAGLB confirm 53.5.
For COC(=O)c1ccc(OC)c(OC2CCCC2)c1 the results were DAGLB inh inactive, MIN6 prolif-1 6.6, SENP1 FRET inh inactive, MT1-MMP act inh inactive, Myeloid diff 2 inactive, NRP1-CendR mod inactive, MIN6 prolif-2 inactive, Myeloid diff inactive and GFP autofluor inactive.
For CCOc1ccc(OCCC(=O)N(CC)CC(=O)Nc2c(F)cccc2F)cc1 the results were DAGLB inh inactive, MIN6 prolif-1 inactive, SENP1 FRET inh inactive, MT1-MMP act inh inactive, Myeloid diff 2 inactive and NRP1-CendR mod inactive.
